Reference: PMC7825275 (Cancer chemotherapy and pharmacology, 2019)

What was measured:
[1] = Ultrafilterable carboplatin; type: in vivo, human
Outline: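 Ultrafilterable platinum was measured by atomic absorption spectrophotometry in patient plasma. […] Plasma was spun at ~1,000 x g for 10 min and stored at −70°C or colder. Parameters were derived non-compartmentally. AUC targeting bias and precision were taken as mean prediction error and root mean squared prediction error. Cycles were compared by 2-sided exact Wilcoxon signed rank.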

[2] = test system: patients with advanced solid tumors; type: in vivo, human; details: with veliparib 100 mg BID and carboplatin AUC 6
Outline: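 Standard 3+3 escalation with modified Fibonacci steps. Oral veliparib was given every 12 h on days 1–7 of 21-day cycles, with IV carboplatin/paclitaxel on day 3. For the first 46 patients, cycle 1 was chemotherapy alone and DLT was scored in cycle 2; afterwards all three agents were given in cycle 1, which was the DLT cycle. Growth factors were barred in cycles 1–2. MTD was the highest dose with ≤1/6 DLTs.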

[3] = Paclitaxel plasma pharmacokinetics; type: in vivo, human; details: cycle 1 (veliparib -) vs cycle 2 (veliparib +)
Outline: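 Patient plasma from heparinized blood drawn pre-dose and at 0.5–24 h after start of IV paclitaxel infusion, in the chemotherapy-alone lead-in cycle and in the veliparib cycle (day 3). Samples were spun at ~1,000 x g for 10 min and plasma held at −70°C or colder. Quantitation was by LC-MS/MS with [13C6]-paclitaxel internal standard. Parameters were derived non-compartmentally and paired cycles compared by 2-sided exact Wilcoxon signed rank.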

patients = details: days 1-5, with veliparib 10 mg bid; cited from earlier work
[4] = test system: patients with advanced solid tumors; experiment: Toxicity by grade; type: in vivo, human; details: initial cycle of carboplatin and paclitaxel without veliparib
Outline: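 Adverse events were tabulated descriptively as maximum grade in three groups: the chemotherapy-only lead-in cycle, the first veliparib-containing cycle, and all cycles. CBC and serum chemistry including liver function tests were drawn weekly during cycles 1–2, then at the start of every cycle. Veliparib was oral, twice daily on days 1–7; carboplatin/paclitaxel were IV every 21 days.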

N.N.O=C([O-])C1(C(=O)[O-])CCC1.[Pt+2] [carboplatin]
Carboplatin exposure, effect of the presence of veliparib or veliparib dose ([1]; cycle 1 (veliparib -) vs cycle 2 (veliparib +)): not impacted
ME as % of AUC 6 mg•min/mL ([1]; in the absence of veliparib): 31%
RMSE as % of AUC 6 mg•min/mL ([1]; in the absence of veliparib): 57%
ME as % of AUC 6 mg•min/mL ([1]; in the presence of veliparib): 22%
RMSE as % of AUC 6 mg•min/mL ([1]; in the presence of veliparib): 45%

CC(=O)O[C@H]1C(=O)[C@@]2(C)[C@H]([C@H](OC(=O)c3ccccc3)[C@]3(O)C[C@H](OC(=O)[C@H](O)[C@@H](NC(=O)c4ccccc4)c4ccccc4)C(C)=C1C3(C)C)[C@]1(OC(C)=O)CO[C@@H]1C[C@@H]2O [paclitaxel]
MTD and RP2D, paclitaxel dose [2]: 200 mg/m^2
paclitaxel exposure, effect of the presence of veliparib or veliparib dose [3]: not impacted

CC[C@@]1(O)C(=O)OCc2c1cc1n(c2=O)Cc2cc3c(CN(C)C)c(O)ccc3nc2-1 [topotecan]
MTD, topotecan dose (patients): 0.6 mg

carboplatin and paclitaxel
neutropenia grade 3 [4]: 20%
neutropenia grade 4 [4]: 24%
neutropenia, % of patients [4]: 56%
